Results: ChEMBL document CHEMBL2375315, “Alkaloids from the deep-sea-derived fungus Aspergillus westerdijkiae DFFSCS013” (J Nat Prod, 2013)
pIC50: −log10 of the molar value.

Key:
Assay type in all cases: functional, cell-based
A549 = assay: Cytotoxicity against human A549 cells by MTT assay
Outline: (§1)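 Human tumour lines (erythroid leukemic K562, promyelocytic leukemia HL-60, breast adenocarcinoma MCF-7, lung carcinoma A549) exposed to compounds; viability read by MTT method, following a previously published protocol; IC50 values derived.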

K562 = assay: Cytotoxicity against human K562 cells by MTT assay; outline: as §1
MCF7 = assay: Cytotoxicity against human MCF7 cells by MTT assay; outline: as §1
HL-60 = assay: Cytotoxicity against human HL60 cells by MTT assay; outline: as §1

Structure (SMILES) | pIC50 (A549) | pIC50 (K562) | pIC50 (MCF7) | pIC50 (HL-60)
CC1(C)C=Cc2c(ccc3c2NC(=O)[C@@]32[C@@H](O)[C@@]34NC(=O)[C@]5(CCCN5C3=O)C[C@H]4C2(C)C)O1 | < 5.00 | 4.28 | < 5.00 | < 5.00
CC(C)CC(=O)OC(/C(=N/O)C(N)=O)C(C)C (configuration not stated) | < 5.00 | < 5.00 | < 5.00 | < 5.00
C[C@H]1NC(=O)c2ccccc2-n2c1nc1ccccc1c2=O | < 5.00 | < 5.00 | < 5.00 | < 5.00
C[C@@H]1NC(=O)c2ccccc2-n2c1nc1c(O)cccc1c2=O | < 5.00 | < 5.00 | < 5.00 | < 5.00
O=C1NCc2nc3c(O)cccc3c(=O)n2-c2ccccc21 | < 5.00 | < 5.00 | < 5.00 | < 5.00
C[C@@H]1NC(=O)c2ccccc2-n2c1nc1c(c2=O)C=CC=CO1 | < 5.00 | < 5.00 | < 5.00 | < 5.00
CC1(C)C=Cc2c3c(cc(Cl)c2O1)[C@@]1(C(=O)N3)[C@H](O)[C@@]23NC(=O)[C@]4(CCCN4C2=O)C[C@H]3C1(C)C | < 5.00 | 4.36 | < 5.00 | < 5.00
CC1(C)C=Cc2c(ccc3c2NC(=O)[C@@]32[C@H](O)[C@@]34NC(=O)[C@]5(CCCN5C3=O)C[C@H]4C2(C)C)O1 [SCLEROTIAMIDE] | < 5.00 | 4.59 | < 5.00 | 4.35
